High-throughput results from PubChem BioAssay.
Compounds with a hit are over-represented: about 2.7% of the library has one in this group of screens.
Wee1 degr inh: inhibitors of human Wee1 degradation; P30291; HeLa Luc-Wee1K328M stability, luciferase luminescence; 100% = proteasome inhibitor MG132 effect; reporter increase, % at 5 µM; hit rate 1.2% among 220,000;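 active = activation above the mean of all tested compounds plus 3 SD, set per screening run, cut at about 8.8% in these data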;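 also: cells exposed to compound for 20 h before luminescence read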
Hck Nef HTS: human Hck-Nef kinase inhibition; P08631; inhibition, % at 20 µM; hit rate 0.68% among 220,000; Recombinant Hck-YEEI plus Nef, Z-Lyte FRET kinase assay;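 active = Hck-Nef kinase inhibition above about 50%, limit read from the data; inactive = inhibition below that limit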
14-3-3 Bad PPI: disrupts binding of bovine 14-3-3 zeta to phospho-Bad peptide; P63103; TR-FRET 14-3-3zeta/Dy647-pBad peptide displacement, 1 h; inhibition, % at 21.7 µM; hit rate 0.71% among 220,000;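 active = inhibition above about 70%, limit read from the data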
TbHK1 inh: blocks Trypanosoma brucei hexokinase 1 activity; AID 1430; hit rate 0.11% among 220,000; inhibition, % at 10 µM; recombinant TbHK1, G6PDH-coupled NADH A340;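 active = inhibition of 50% or more in the single-dose primary screen; inactive = inhibition below 50%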
Mdm2 ligase inh: blocks human Mdm2 ubiquitin ligase activity | Q00987 | cell-based MDM2 ubiquitination luciferase reporter, 2 h; 0 = plate control, 100 = twice control, blank-subtracted | signal enhancement, % at 5 µM | hit rate 0.11% among 210,000;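 active = signal enhancement of 30% or more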;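 also: luminescence tracks abundance of the self-degrading MDM2-luciferase fusion protein; higher signal means inhibition of MDM2 E3 ligase activity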
Target sequence (Q00987 whole entry, looked up, the tested form may be a part): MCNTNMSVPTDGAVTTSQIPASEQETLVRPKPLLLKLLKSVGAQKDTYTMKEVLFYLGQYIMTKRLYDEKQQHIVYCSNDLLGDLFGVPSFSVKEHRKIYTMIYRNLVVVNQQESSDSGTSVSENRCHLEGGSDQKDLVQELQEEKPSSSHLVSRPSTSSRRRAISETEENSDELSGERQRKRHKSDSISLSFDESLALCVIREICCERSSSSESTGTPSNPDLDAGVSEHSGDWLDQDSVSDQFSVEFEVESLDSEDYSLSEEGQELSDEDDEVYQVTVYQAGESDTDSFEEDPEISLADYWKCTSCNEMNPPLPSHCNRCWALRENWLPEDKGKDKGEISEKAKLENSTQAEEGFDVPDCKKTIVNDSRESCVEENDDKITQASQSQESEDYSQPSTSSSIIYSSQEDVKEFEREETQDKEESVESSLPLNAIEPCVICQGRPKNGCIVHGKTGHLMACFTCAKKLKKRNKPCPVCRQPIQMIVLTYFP
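Assay system: stable mammalian line carrying autodegrading MDM2–luciferase fusion reporter; Input: 2000 cells in each well; Compound dosing: single-point 5 µM; Schedule: 2 h compound exposure at 37 °C; Signal: SteadyLite luciferase luminescence after 15 min room-temperature reagent incubation; Evaluation: % luminescence enhancement versus blank-corrected plate control mean; Benchmarks: plate controls and plate blanks.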
Hck Nef conf: Hck-Nef kinase inhibition, confirmation; shares compounds with Hck Nef HTS; Recombinant Hck-YEEI:Nef, Z-Lyte FRET kinase assay; calls only at 10 µM; hit rate 28% among 1,300; AID 463188;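 active = average inhibition of at least 50%, with Z-scores no higher than 3 in both the phospho-tyrosine peptide and fluorescence counterscreens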
Of the large screens only hits and unclear results are named; the others gave an inactive call (follow-up assays come after a bar, where shown).

COc1cc2nc(Cl)nc(N3CCOCC3)c2cc1OC	Hck Nef HTS 68.7 | Hck Nef conf inactive
COc1ccc(C2=CC3=C(Br)C(=O)C(C)(OC(=O)c4ccc(Cl)nc4)C(=O)C3=CO2)cc1 (stereo not given)	Hck Nef HTS 94.0 (no result: Wee1 degr inh) | Hck Nef conf active
CCc1nnc(NC(=O)CSc2nnc(-c3ccncc3)n2C)s1	none
COc1ccc(/C=C/c2nnc(NC(=O)c3ccco3)s2)cc1	Hck Nef HTS 53 | Hck Nef conf inactive
C=CCn1c(SCC(=O)Nc2ccccc2OC)nnc1-c1ccco1	none
Oc1cc2c(cc1C(c1ccc(Br)cc1)N1CCCC1)OCO2 (stereo not given)	Hck Nef HTS 73.2 | Hck Nef conf inactive
O=C(Nc1cccc(Cl)c1)Nc1nnc(-c2ccncc2)s1	Hck Nef HTS 57, 14-3-3 Bad PPI 81
O=C(CNC(=O)c1ccc2c(c1)OCCO2)N/N=C/c1ccc(O)cc1O	none
O=C(Nc1ccc2c(c1)OCCO2)c1cc(-c2ccccn2)nc2ccc(Br)cc12	Hck Nef HTS 78 | Hck Nef conf inactive
Cc1occc1C(=O)N/N=C/C=C/c1ccccc1	none
COc1ccc2[nH]c(=O)cc(C(=O)O)c2c1	none
CCCn1nc(NC(=O)C2CCCO2)c2cc3cccc(C)c3nc21 (stereo not given)	Hck Nef HTS 52 | Hck Nef conf inactive
O=C1NN(c2ccccc2)C(=O)/C1=C/c1coc2ccccc2c1=O	Hck Nef HTS 88.1 | Hck Nef conf active
CN(CC(=O)Nc1cc(S(=O)(=O)N2CCOCC2)ccc1Cl)C1CCS(=O)(=O)C1 (stereo not given)	none
Cc1c(C(=O)Oc2ccc(-c3cnc4ccccc4n3)cc2)cccc1[N+](=O)[O-]	none
CCN1CCCc2cc(CN(CCN3CCOCC3)C(=S)Nc3ccc(OC)cc3)ccc21	Hck Nef HTS 54 | Hck Nef conf inactive
CCOC(=O)COc1cnc2ccccc2n1	none
CC1=N/C(=C/c2ccco2)C(=O)O1	Hck Nef HTS 58.5 | Hck Nef conf inactive
COc1cc(OC)c(C2N(c3ccc(Cl)cc3)C(=O)C3CCCN32)cc1OC (stereo not given)	none
CC(COc1ccccc1)N1CCC(CO)(Cc2ccccc2)CC1 (stereo not given)	none
O=C(CSc1nc(-c2ccc(F)cc2)nc2ccc(F)cc12)Nc1cccc(C(=O)O)c1	none
CCCCCCCC[n+]1cccc(C(=O)N(CC)CC)c1	none
COc1ccc(C(=O)Nc2ccccc2-c2nnn(CC(=O)Nc3ccc4c(c3)OCCO4)n2)cc1	Hck Nef HTS 59.5 | Hck Nef conf inactive
COc1cc2c(cc1OC)C(C(=O)Nc1ccc3c(c1)OCCO3)C(c1cccnc1)N(C)C2=O (stereo not given)	none
O=C(/C=C/c1cccs1)Nc1scc(-c2ccccc2)c1C(=O)O	14-3-3 Bad PPI 92
O=C(CCSc1ccccc1)Nc1nnc(-c2ccccc2)o1	none
CC(C)CC(C(=O)NC(C)(C)C)N(CC1CCCO1)C(=O)c1snc(C(N)=O)c1N (stereo not given)	none
COc1cc(-c2ccc(Nc3ccccc3C(=O)O)c(OC)c2)ccc1Nc1ccccc1C(=O)O	Hck Nef HTS 94.1, 14-3-3 Bad PPI 97.0 | Hck Nef conf active
COc1ccc(/C=N/Nc2ncnc3c2[nH]c2ccc(C)cc23)c(OC)c1OC	Hck Nef HTS 68.8, 14-3-3 Bad PPI 86.8 | Hck Nef conf active
COc1cc2[nH]c(=S)nc(NC3CCCC3)c2cc1OC	none
O=C(CSc1nc(-c2ccc(F)cc2)nc2c1Cc1ccccc1O2)Nc1ccc(C(=O)O)cc1	Hck Nef HTS 145.5, 14-3-3 Bad PPI 96.8 | Hck Nef conf active
COCCNC(=S)NNc1cccc(C(=O)O)c1	none
O=C1N/C(=C/c2ccc(N3CCOCC3)o2)C(=O)N1c1cccc(Cl)c1	none
Cc1ccccc1C(=O)Nc1nc(-c2cccnc2)cs1	Hck Nef HTS 51.2 | Hck Nef conf active
CC1(OC(=O)C2CCCC2)C(=O)C=C2C=C(c3ccsc3)N(C3CCCC3)C=C2C1=O (stereo not given)	none (no result: Wee1 degr inh)
O=C(Nc1cnn(Cc2ccc(F)cc2)c1)c1cnn2c(C(F)F)cc(-c3ccccc3)nc12	Hck Nef HTS 88.0 | Hck Nef conf inactive
O=C(Nc1ccccc1)Nc1nnc(-c2ccccc2)o1	none
CC(C)c1cccc(C(C)C)c1NC(=O)Cn1c(=O)cnc2ccccc21	none
C=CCOC(=O)C1=C(C)NC(SCC(=O)NC(=O)OCC)=C(C#N)C1c1cccnc1 (stereo not given)	Hck Nef HTS 50.2 | Hck Nef conf inactive
O=C1NN(c2ccccc2)C(=O)/C1=C\c1coc2ccc(O)cc2c1=O	Hck Nef HTS 71.1 (no result: Mdm2 ligase inh) | Hck Nef conf active
Cc1cc(=O)oc2cc(OCc3ccc(C(=O)OCC(=O)Nc4ccc(N(C)C)cc4)cc3)ccc12	Hck Nef HTS 146.7, 14-3-3 Bad PPI 79.1 | Hck Nef conf inactive
CCc1nc(NCc2ccc3c(c2)OCO3)c2oc3ccccc3c2n1	none
CC(=C/c1ccccc1)/C=N/NC(=O)c1cccs1	none
CC(=O)Nc1ccc(NC(=O)CCCCCN2C(=O)c3ccccc3C2=O)cc1	none
CCN(CC)c1ccc(NC(=S)Nc2ccc(F)cc2)cc1	none
COc1c(O)ccc(/C=C(\C#N)c2nc3ccccc3[nH]2)c1[N+](=O)[O-]	Hck Nef HTS 50.1 | Hck Nef conf inactive
O=[N+]([O-])c1ccc(-c2nn(-c3ccccc3)cc2/C=N/n2c(-c3ccncc3)n[nH]c2=S)cc1	Hck Nef HTS 53.6 | Hck Nef conf inactive
O=C(Nc1ccc(NC(=O)c2sc3ccccc3c2Cl)cc1Cl)c1ccco1	Hck Nef HTS 78.2 | Hck Nef conf inactive
Cc1cc(-c2csc(N)n2)c(C)n1C	none
COC(=O)CCC(=O)OC1(C)C(=O)C2=COC(c3ccc(OC)cc3)=CC2=C(Br)C1=O (stereo not given)	Hck Nef HTS 93.5 (no result: Wee1 degr inh) | Hck Nef conf active
COc1cc(OC)c(OC)cc1/C=N/Nc1ncnc2c1[nH]c1ccccc12	Hck Nef HTS 52.7
Cc1nc(Oc2ccc(S(=O)(=O)N3CCOCC3)cc2Cl)c2c3c(sc2n1)CCCC3	none
